Laboratory results reported in ChEMBL document CHEMBL4152328, “Design, synthesis, in vitro and in silico evaluation of a new series of oxadiazole-based anticancer agents as potential Akt and FAK inhibitors” (Eur J Med Chem, 2018).
Blank lines part the entries; values can stand above or below the compound they belong to. Calls of active or inactive are those of the source. No cut-off for these calls is given here.

Legend:
[1] = system: C6; assay: Cytotoxicity against rat C6 cells assessed as decrease in cell viability after 24 hrs by MTT assay; assay type: functional, cell-based; settings: C6, 24 h
Summary of the method: (§1)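 Viability was read as cellular MTT reduction. Cisplatin and GSK690693 were run as reference controls. IC50 values were derived for each cell line.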

[2] = system: A549; assay: Cytotoxicity against human A549 cells assessed as decrease in cell viability after 24 hrs by MTT assay; assay type: functional, cell-based; settings: A549, 24 h; summary of the method: as §1
[3] = system: NIH3T3; assay: Cytotoxicity against mouse NIH/3T3 cells assessed as decrease in cell viability after 24 hrs by MTT assay; assay type: cell-based; settings: NIH3T3, 24 h; summary of the method: as §1
[4] = Selectivity index, ratio of IC50 for mouse NIH/3T3 cells to IC50 for rat C6 cells; assay type: toxicity; settings: NIH/3T3 cells versus C6 cells, read-out: Ratio IC50
Summary of the method: (§2)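 Selectivity index = IC50 for NIH/3T3 normal fibroblasts / IC50 for the cancer line (A549 or C6). […] An IC50 above 403.00 was taken as 403.00.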

[5] = Selectivity index, ratio of IC50 for mouse NIH/3T3 cells to IC50 for human A549 cells; assay type: toxicity; settings: NIH/3T3 cells versus A549 cells, read-out: Ratio IC50; summary of the method: as §2
[6] = system: C6; assay: Induction of apoptosis in rat C6 cells assessed as early/late apoptotic cells at IC50 after 24 hrs by Annexin V-FITC/PI staining based flow cytometry (reference value: 8%); assay type: functional
[7] = system: C6; assay: Induction of apoptosis in rat C6 cells assessed as viable cells at IC50 after 24 hrs by Annexin V-FITC/PI staining based flow cytometry (reference value: 90%); assay type: functional
[8] = system: A549; assay: Induction of apoptosis in human A549 cells assessed as early/late apoptotic cells at IC50 after 24 hrs by Annexin V-FITC/PI staining based flow cytometry (reference value: 7.1%); assay type: functional
[9] = system: A549; assay: Induction of apoptosis in human A549 cells assessed as viable cells at IC50 after 24 hrs by Annexin V-FITC/PI staining based flow cytometry (reference value: 89%); assay type: functional
[10] = system: C6; assay: Induction of mitochondrial membrane potential loss in rat C6 cells assessed as intact mitochondrial membrane potential at IC50 measured after 24 hrs by JC-1 staining based flow cytometric analysis (reference value: 80%); assay type: functional
[11] = system: C6; assay: Induction of mitochondrial membrane potential loss in rat C6 cells at IC50 measured after 24 hrs by JC-1 staining based flow cytometric analysis (reference value: 19.9%); assay type: functional
[12] = system: A549; assay: Induction of mitochondrial membrane potential loss in human A549 cells assessed as intact mitochondrial membrane potential at IC50 measured after 24 hrs by JC-1 staining based flow cytometric analysis (reference value: 90.4%); assay type: functional
[13] = system: A549; assay: Induction of mitochondrial membrane potential loss in human A549 cells at IC50 measured after 24 hrs by JC-1 staining based flow cytometric analysis (reference value: 9.8%); assay type: functional
[14] = system: C6; assay: Induction of apoptosis in rat C6 cells assessed as caspase-3 negative cell level at IC50 after 24 hrs by FITC-A labeled flow cytometry (reference value: 96.4%); assay type: functional
[15] = system: C6; assay: Induction of apoptosis in rat C6 cells assessed as caspase-3 positive cell level at IC50 after 24 hrs by FITC-A labeled flow cytometry (reference value: 4.8%); assay type: functional
[16] = system: A549; assay: Induction of apoptosis in human A549 cells assessed as caspase-3 negative cell level at IC50 after 24 hrs by FITC-A labeled flow cytometry (reference value: 98.1%); assay type: functional
[17] = system: A549; assay: Induction of apoptosis in human A549 cells assessed as caspase-3 positive cell level at IC50 after 24 hrs by FITC-A labeled flow cytometry (reference value: 2.1%); assay type: functional
[18] = biological target: RAC-alpha serine/threonine-protein kinase (Rattus norvegicus, UniProt P47196); assay: Inhibition of Akt in rat C6 cells after 24 hrs by ELISA; assay type: cell-based
Sequence of RAC-alpha serine/threonine-protein kinase (Rattus norvegicus, UniProt P47196) (P47196 whole entry): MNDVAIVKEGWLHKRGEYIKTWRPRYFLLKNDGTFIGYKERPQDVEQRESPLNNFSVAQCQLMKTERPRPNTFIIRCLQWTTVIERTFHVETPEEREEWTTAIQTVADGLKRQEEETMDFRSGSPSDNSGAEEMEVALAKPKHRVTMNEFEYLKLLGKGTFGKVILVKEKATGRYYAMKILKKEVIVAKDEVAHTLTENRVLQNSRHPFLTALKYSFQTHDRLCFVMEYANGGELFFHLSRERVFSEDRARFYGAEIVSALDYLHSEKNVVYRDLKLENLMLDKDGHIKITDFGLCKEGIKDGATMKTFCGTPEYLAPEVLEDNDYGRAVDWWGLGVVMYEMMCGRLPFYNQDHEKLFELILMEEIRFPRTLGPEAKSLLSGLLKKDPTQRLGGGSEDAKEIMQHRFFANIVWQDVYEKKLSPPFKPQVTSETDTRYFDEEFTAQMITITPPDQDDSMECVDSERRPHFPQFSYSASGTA
Summary of the method: (§3)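 In-cell colorimetric ELISA: 10,000 cells/well were treated 24 h, then fixed in 4% formaldehyde for 15 min, permeabilised, quenched and blocked. Primary antibody ran overnight at 4 °C, then HRP conjugate for 30 min, then TMB; absorbance was read at 450 nm. Wells were in triplicate and blank-subtracted. Activity is relative to untreated cells; IC50 came from graphs of three concentrations.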

[19] = biological target: RAC-alpha serine/threonine-protein kinase (Homo sapiens, UniProt P31749); assay: Inhibition of Akt in human A549 cells after 24 hrs by ELISA; assay type: cell-based; summary of the method: as §3
Sequence of RAC-alpha serine/threonine-protein kinase (Homo sapiens, UniProt P31749) (P31749 whole entry): as the sequence (P47196 whole entry) above, with N2S, E46D, S50A, R112K, T117E, A137S, T389K, N410G, D415H counted along it

[20] = biological target: Focal adhesion kinase 1 (Rattus norvegicus, UniProt O35346); assay: Inhibition of FAK phasphorylation at Tyr397 residues in rat C6 cells after 24 hrs by ELISA; assay type: cell-based
Sequence of Focal adhesion kinase 1 (O35346 whole entry): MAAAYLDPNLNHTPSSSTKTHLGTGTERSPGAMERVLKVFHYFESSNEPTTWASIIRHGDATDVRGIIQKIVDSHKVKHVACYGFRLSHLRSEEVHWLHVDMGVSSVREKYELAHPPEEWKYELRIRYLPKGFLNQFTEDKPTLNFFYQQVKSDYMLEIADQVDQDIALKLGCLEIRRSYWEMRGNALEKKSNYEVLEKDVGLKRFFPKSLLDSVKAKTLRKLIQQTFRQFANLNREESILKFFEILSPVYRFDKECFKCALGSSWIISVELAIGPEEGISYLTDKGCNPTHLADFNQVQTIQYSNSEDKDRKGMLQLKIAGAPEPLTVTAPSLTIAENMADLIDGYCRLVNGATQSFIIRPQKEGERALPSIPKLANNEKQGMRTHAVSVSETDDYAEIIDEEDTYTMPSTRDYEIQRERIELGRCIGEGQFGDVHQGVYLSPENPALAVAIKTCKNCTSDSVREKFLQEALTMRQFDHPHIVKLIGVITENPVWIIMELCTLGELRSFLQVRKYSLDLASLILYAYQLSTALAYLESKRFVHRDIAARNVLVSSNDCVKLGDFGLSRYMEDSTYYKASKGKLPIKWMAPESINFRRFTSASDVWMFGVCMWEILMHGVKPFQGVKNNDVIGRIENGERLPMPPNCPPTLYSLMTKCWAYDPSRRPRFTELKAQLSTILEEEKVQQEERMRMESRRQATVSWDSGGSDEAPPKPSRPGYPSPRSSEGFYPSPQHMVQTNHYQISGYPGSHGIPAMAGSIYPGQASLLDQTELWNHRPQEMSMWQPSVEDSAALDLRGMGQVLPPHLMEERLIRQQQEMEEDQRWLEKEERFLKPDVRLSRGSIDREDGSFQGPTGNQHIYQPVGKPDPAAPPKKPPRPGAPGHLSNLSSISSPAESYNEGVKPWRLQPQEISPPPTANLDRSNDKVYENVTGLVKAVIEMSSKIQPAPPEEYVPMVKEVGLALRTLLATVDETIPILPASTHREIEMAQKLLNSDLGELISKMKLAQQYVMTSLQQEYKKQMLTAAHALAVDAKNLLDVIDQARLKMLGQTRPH
Summary of the method: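 Cell-based colorimetric ELISA in C6 cells treated 24 h: cells were fixed in 4% formaldehyde for 20 min, quenched, and blocked for 1 h. Anti-FAK pTyr397, anti-FAK and anti-GAPDH primaries ran overnight at 4 °C, then HRP secondaries for 1.5 h and substrate for 30 min. OD450 was read in duplicate wells; pFAK was normalised to GAPDH. IC50 came from graphs of three concentrations.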

[21] = system: A549; assay: Induction of apoptotic morphological alterations in human A549 cells assessed as rounding of cells at IC50 after 24 hrs by transmission electron microscopy; assay type: functional, cell-based
Summary of the method: (§4)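 Cells were fixed in 2.5% glutaraldehyde in 0.1 M PBS pH 7.4 and held overnight at 4 °C, then agar-embedded and post-fixed in 2% osmium tetroxide. They were dehydrated through graded ethanol, embedded in EPON 812, ultrathin-sectioned and examined by transmission electron microscopy.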

[22] = system: A549; assay: Induction of apoptotic morphological alterations in human A549 cells assessed as disruption of cellular organization at IC50 after 24 hrs by transmission electron microscopy; assay type: functional, cell-based; summary of the method: as §4
[23] = system: A549; assay: Induction of apoptotic morphological alterations in human A549 cells assessed as cell shrinkage at IC50 after 24 hrs by transmission electron microscopy; assay type: functional, cell-based; summary of the method: as §4
[24] = system: A549; assay: Induction of apoptotic morphological alterations in human A549 cells assessed as DNA condensation at IC50 after 24 hrs by transmission electron microscopy; assay type: functional, cell-based; summary of the method: as §4
[25] = system: A549; assay: Induction of apoptotic morphological alterations in human A549 cells assessed as organellar membrane damage at IC50 after 24 hrs by transmission electron microscopy; assay type: functional, cell-based; summary of the method: as §4
[26] = system: C6; assay: Induction of apoptotic morphological alterations in rat C6 cells assessed as rounding of cells at IC50 after 24 hrs by transmission electron microscopy; assay type: functional, cell-based; summary of the method: as §4
[27] = system: C6; assay: Induction of apoptotic morphological alterations in rat C6 cells assessed as disruption of cellular organization at IC50 after 24 hrs by transmission electron microscopy; assay type: functional, cell-based; summary of the method: as §4
[28] = system: C6; assay: Induction of apoptotic morphological alterations in rat C6 cells assessed as cell shrinkage at IC50 after 24 hrs by transmission electron microscopy; assay type: functional, cell-based; summary of the method: as §4
[29] = system: C6; assay: Induction of apoptotic morphological alterations in rat C6 cells assessed as DNA condensation at IC50 after 24 hrs by transmission electron microscopy; assay type: functional, cell-based; summary of the method: as §4
[30] = system: C6; assay: Induction of apoptotic morphological alterations in rat C6 cells assessed as organellar membrane damage at IC50 after 24 hrs by transmission electron microscopy; assay type: functional, cell-based; summary of the method: as §4
[31] = system: A549; assay: Induction of apoptotic morphological alterations in human A549 cells assessed as increase in large vacuoles in cytoplasm containing degraded cellular material at IC50 after 24 hrs by transmission electron microscopy; assay type: functional, cell-based; summary of the method: as §4
[32] = system: A549; assay: Induction of apoptotic morphological alterations in human A549 cells assessed as membrane damage at IC50 after 24 hrs by transmission electron microscopy; assay type: functional, cell-based; summary of the method: as §4
[33] = system: A549; assay: Induction of apoptotic morphological alterations in human A549 cells assessed as nuclear fragmentation at IC50 after 24 hrs by transmission electron microscopy; assay type: functional, cell-based; summary of the method: as §4
[34] = system: C6; assay: Induction of apoptotic morphological alterations in rat C6 cells assessed as chromatin condensation at IC50 after 24 hrs by transmission electron microscopy; assay type: functional, cell-based; summary of the method: as §4
[35] = system: C6; assay: Induction of apoptotic morphological alterations in rat C6 cells assessed as large vacuoles at IC50 after 24 hrs by transmission electron microscopy; assay type: functional, cell-based; summary of the method: as §4
[36] = system: C6; assay: Induction of apoptotic morphological alterations in rat C6 cells assessed as membrane damage at IC50 after 24 hrs by transmission electron microscopy; assay type: functional, cell-based; summary of the method: as §4

IC50 [18]: 2.6 µM
IC50 [19]: 27.5 µM
IC50 [20]: 19.5 µM
SMILES: COc1ccc2nc(NC(=O)CSc3nnc(COc4ccc5c(c4)CCCC5)o3)sc2c1
IC50 [1]: 4.63 µM
IC50 [2]: 39.3 µM
IC50 [3]: 94.3 µM
selectivity ratio [4]: 20.4
selectivity ratio [5]: 2.4
Activity [6]: 5%
Activity [7]: 92.3%
Activity [8]: 12.2%
Activity [9]: 71.7%
Activity [10]: 24.4%
Activity [11]: 74.4%
Activity [12]: 69.8%
Activity [13]: 27.9%
Activity [14]: 69.8%
Activity [15]: 33.9%
Activity [16]: 76.4%
Activity [17]: 25%
Activity [21]: Active
Activity [22]: Active
Activity [23]: Active
Activity [24]: Active
Activity [25]: Active
Activity [26]: Active
Activity [27]: Active
Activity [28]: Active
Activity [29]: Active
Activity [30]: Active
Activity [31]: Active
Activity [32]: Active
Activity [33]: Active
Activity [34]: Active
Activity [35]: Active
Activity [36]: Active

SMILES: O=C(CSc1nnc(COc2ccc3c(c2)CCCC3)o1)Nc1nc2ccc([N+](=O)[O-])cc2s1
IC50 [1]: 98.3 µM
IC50 [2]: 233 µM
IC50 [3]: 336 µM
selectivity ratio [4]: 3.41
selectivity ratio [5]: 1.44

IC50 [18]: 44.5 µM
IC50 [19]: 138 µM
IC50 [20]: 105 µM
SMILES: O=C(CSc1nnc(COc2ccc3c(c2)CCCC3)o1)Nc1ncc([N+](=O)[O-])s1
IC50 [1]: 66.7 µM
IC50 [2]: 115 µM
IC50 [3]: > 403 µM
selectivity ratio [4]: > 6.04
selectivity ratio [5]: > 3.5
Activity [6]: 12.3%
Activity [7]: 80.8%
Activity [8]: 25.3%
Activity [9]: 67.8%
Activity [10]: 0.6%
Activity [11]: 98%
Activity [12]: 2.4%
Activity [13]: 95.5%
Activity [14]: 90.1%
Activity [15]: 11.3%
Activity [16]: 95.1%
Activity [17]: 5.4%
Activity [21]: Active
Activity [22]: Active
Activity [23]: Active
Activity [24]: Active
Activity [25]: Active
Activity [26]: Active
Activity [27]: Active
Activity [28]: Active
Activity [29]: Active
Activity [30]: Active

IC50 [18]: 165 µM
IC50 [19]: 98.3 µM
IC50 [20]: 118 µM
SMILES: O=C(CSc1nnc(COc2ccc3c(c2)CCCC3)o1)Nc1nc2ccc(F)cc2s1
IC50 [1]: 89.3 µM
IC50 [2]: 91.7 µM
IC50 [3]: 292 µM
selectivity ratio [4]: 3.27
selectivity ratio [5]: 3.18
Activity [6]: 11.9%
Activity [7]: 84.9%
Activity [8]: 17%
Activity [9]: 79.1%
Activity [10]: 32.6%
Activity [11]: 60.1%
Activity [12]: 78.2%
Activity [13]: 21%
Activity [14]: 90.8%
Activity [15]: 11.7%
Activity [16]: 93.5%
Activity [17]: 7.1%
Activity [21]: Active
Activity [22]: Active
Activity [23]: Active
Activity [24]: Active
Activity [25]: Active
Activity [26]: Active
Activity [27]: Active
Activity [28]: Active
Activity [29]: Active
Activity [30]: Active

SMILES: O=C(CSc1nnc(COc2ccc3c(c2)CCCC3)o1)Nc1nccs1
IC50 [1]: 213 µM
IC50 [2]: 228 µM
IC50 [3]: > 403 µM
selectivity ratio [4]: > 1.89
selectivity ratio [5]: > 1.76

IC50 [18]: 6.97 µM
SMILES: CCn1c(-c2nonc2N)nc2c(C#CC(C)(C)O)ncc(OC[C@H]3CCCNC3)c21 [GSK-690693]
IC50 [1]: 14.5 µM
IC50 [2]: 105 µM

SMILES: CCOc1ccc2nc(NC(=O)CSc3nnc(COc4ccc5c(c4)CCCC5)o3)sc2c1
IC50 [1]: 93.3 µM
IC50 [2]: 283 µM
IC50 [3]: > 403 µM
selectivity ratio [4]: > 4.32
selectivity ratio [5]: > 1.42

SMILES: Cc1ccc2nc(NC(=O)CSc3nnc(COc4ccc5c(c4)CCCC5)o3)sc2c1
IC50 [1]: 108 µM
IC50 [2]: 210 µM
IC50 [3]: > 403 µM
selectivity ratio [4]: > 3.72
selectivity ratio [5]: > 1.92

SMILES: O=C(CSc1nnc(COc2ccc3c(c2)CCCC3)o1)Nc1nc2ccc(Cl)cc2s1
IC50 [1]: 237 µM
IC50 [2]: 263 µM
IC50 [3]: 247 µM
selectivity ratio [4]: 1.04
selectivity ratio [5]: 0.94

SMILES: O=C(CSc1nnc(COc2ccc3c(c2)CCCC3)o1)Nc1nc2ccccc2s1
IC50 [1]: 153 µM
IC50 [2]: 247 µM
IC50 [3]: 96.7 µM
selectivity ratio [4]: 0.63
selectivity ratio [5]: 0.39
